In article PMC8162271 (Chemical Science, 2020):

Assays:
metal-free Aβ42 = metal-free Aβ42 (Homo sapiens, UniProt P05067); experiment: Aβ42 aggregation inhibition experiments; format: biochemical; settings: [Aβ42] 25 μM, [flavonoid] 50 μM, pH 7.4, 37 °C, 24 h
Procedure, shortened: (§1)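 Freshly prepared Aβ42 (25 μM), metal-free or with ZnCl2 (25 μM), incubated with test compound (50 μM) at pH 7.4, 37 °C, for 24 h with constant agitation. Species sizes were resolved by gel/Western blot probed with anti-Aβ antibody 6E10. Band intensities were quantified and normalized to the matching untreated control (ISample/IControl). Aggregate morphology was imaged by TEM.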

Cu(II)–Aβ42 = Cu(II)–Aβ42 (Homo sapiens, UniProt P05067); experiment: Aβ42 aggregation inhibition experiments; format: biochemical; settings: 24 h; for MW distribution of Aβ42 species by gel/Western blot: [Aβ42] 25 μM, [CuCl2] 25 μM, [flavonoid] 50 μM, pH 6.6, 37 °C; for morphology of Aβ42 aggregates by TEM: Cu(II)–Aβ42, [flavonoid] 50 μM
Chain of Cu(II)–Aβ42 (P05067 672-713): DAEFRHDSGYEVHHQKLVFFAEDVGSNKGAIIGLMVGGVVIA

Zn(II)–Aβ42 = Zn(II)–Aβ42 (Homo sapiens, UniProt P05067); experiment: Aβ42 aggregation inhibition experiments; format: biochemical; settings: 24 h; for MW distribution of Aβ42 species by gel/Western blot: [Aβ42] 25 μM, [ZnCl2] 25 μM, [flavonoid] 50 μM, pH 7.4, 37 °C; for morphology of Aβ42 aggregates by TEM: Zn(II)–Aβ42, [flavonoid] 50 μM
Chain of Zn(II)–Aβ42 (P05067 672-713): as above
Procedure, shortened: as §1

[1] = target: preformed metal-free Aβ42 aggregates (Homo sapiens, UniProt P05067); experiment: Aβ42 disaggregation experiments; format: biochemical; settings: preformed aggregates (24 h) then [flavonoid] 50 μM 24 h, pH 7.4
Chain of preformed metal-free Aβ42 aggregates (P05067 672-713): as above
Procedure, shortened: (§2)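 Aβ42 (25 μM), with or without metal ions, was pre-incubated for 24 h to form aggregates, then exposed to test compound for a further 24 h. Species sizes were analysed by gel/Western blot with anti-Aβ antibody 6E10. Band intensities were quantified as a ratio to the matching control (ISample/IControl). Morphology was examined by TEM.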

[2] = Trolox equivalent antioxidant capacity; settings: TEAC assay, result in words
Procedure, shortened: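 Radical quenching was measured with the cationic radical of 2,2′-azino-bis(3-ethylbenzthiazoline-6-sulphonic acid) as substrate, in EtOH at 25 °C. Absorbance was read at 734 nm, and capacity is expressed relative to the vitamin E analog Trolox as Trolox equivalents.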

[3] = target: Electrophorus electricus AChE (eeAChE) (Electrophorus electricus, UniProt O42275); experiment: AChE activity assay; format: biochemical; settings: for inhibition of the activity of AChE: eeAChE, result in words; for IC50: AChE IC50, eeAChE, fluorometric assay
Chain of Electrophorus electricus AChE (eeAChE) (O42275 24-633): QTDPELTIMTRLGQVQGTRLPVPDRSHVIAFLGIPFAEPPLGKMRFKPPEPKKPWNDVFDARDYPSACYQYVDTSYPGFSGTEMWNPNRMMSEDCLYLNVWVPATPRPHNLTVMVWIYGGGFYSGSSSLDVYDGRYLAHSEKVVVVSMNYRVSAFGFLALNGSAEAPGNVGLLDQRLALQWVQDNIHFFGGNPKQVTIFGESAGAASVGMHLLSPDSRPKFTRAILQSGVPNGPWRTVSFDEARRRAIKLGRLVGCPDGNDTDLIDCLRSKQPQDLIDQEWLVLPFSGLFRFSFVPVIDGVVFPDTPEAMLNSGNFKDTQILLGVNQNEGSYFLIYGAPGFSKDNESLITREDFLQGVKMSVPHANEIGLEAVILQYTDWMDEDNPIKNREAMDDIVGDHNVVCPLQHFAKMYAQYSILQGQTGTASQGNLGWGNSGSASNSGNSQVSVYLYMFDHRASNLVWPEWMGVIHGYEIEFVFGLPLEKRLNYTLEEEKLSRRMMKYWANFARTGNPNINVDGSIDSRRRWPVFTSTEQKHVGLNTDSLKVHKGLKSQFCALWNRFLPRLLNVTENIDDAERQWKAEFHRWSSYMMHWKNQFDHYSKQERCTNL

[4] = target: preformed Cu(II)–Aβ42 aggregates (Homo sapiens, UniProt P05067); experiment: Aβ42 disaggregation experiments; format: biochemical
Chain of preformed Cu(II)–Aβ42 aggregates (P05067 672-713): as the sequence (P05067 672-713) above
Procedure, shortened: as §2

[5] = target: preformed Zn(II)–Aβ42 aggregates (Homo sapiens, UniProt P05067); experiment: Aβ42 disaggregation experiments; format: biochemical
Chain of preformed Zn(II)–Aβ42 aggregates (P05067 672-713): as above
Procedure, shortened: as §2

Interaction with Cu = format: physicochemical; settings: UV-Vis; indicative of oxidation
Procedure, shortened: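 UV-Vis absorption spectra of test compound (25 μM) recorded with CuCl2 at 0, 12.5, 25, 50 and 125 μM. Medium was 20 mM HEPES, pH 6.6, 150 mM NaCl, or EtOH for some compounds. Additional spectra were taken after adding 0.5, 1 and 2 equiv of CuCl2.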

Chain of metal-free Aβ42 (P05067 672-713): as above

Row | Compound | MW distribution of Aβ42 species by gel/Western blot (metal-free Aβ42) | MW distribution of Aβ42 species by gel/Western blot (Cu(II)–Aβ42) | MW distribution of Aβ42 species by gel/Western blot (Zn(II)–Aβ42) | MW distribution of Aβ42 species by gel/Western blot [1] | radical scavenging activity, compared to Trolox [2] | inhibition of the activity of AChE [3] | morphology of Aβ42 aggregates by TEM (Cu(II)–Aβ42) | morphology of Aβ42 aggregates by TEM (Zn(II)–Aβ42) | morphology of preformed aggregates by TEM [4] | morphology of preformed aggregates by TEM [5] | absorption band at ca. 400–440 nm at greater Cu(II) concentrations (Interaction with Cu) | IC50 [3] [nM]
1 | O=c1c(-c2ccc(O)cc2)coc2cc(O)cc(O)c12 [Gen, genistein] | did not exhibit significant reactivity | did not exhibit significant reactivity | did not exhibit significant reactivity | did not exhibit notable reactivity |  |  |  |  |  |  |  | 
2 | O=c1cc(-c2ccc(O)cc2)oc2cc(O)cc(O)c12 [Api, Apigenin] | did not exhibit significant reactivity | did not exhibit significant reactivity | did not exhibit significant reactivity | did not exhibit notable reactivity | negligible | not inhibited |  |  |  |  |  | 
3 | O=c1c(O)c(-c2ccc(O)c(O)c2)oc2cc(O)cc(O)c12 [Que, Quercetin] | minor change | increased the smearing band intensity at ca. 7–270 kDa | altered the aggregation of Zn(II)–Aβ42, resulting in diverse MW distributions from ca. 15 to 50 kDa | very mildly varied the MW distribution |  |  | significantly shorter fibrillar aggregates | thinner chopped fibrils | a mixture of amorphous aggregates and thinner chopped fibrils | shorter fibrils | diminished | 
4 | O=c1cc(-c2ccccc2)oc2cc(O)cc(O)c12 [Chr, chrysin] | did not exhibit significant reactivity | did not exhibit significant reactivity | did not exhibit significant reactivity | did not exhibit notable reactivity | negligible | not inhibited |  |  |  |  |  | 
5 | O=c1c(O)c(-c2ccccc2)oc2cc(O)cc(O)c12 [Gal, galangin] | did not exhibit significant reactivity | did not exhibit significant reactivity | did not exhibit significant reactivity | did not exhibit notable reactivity |  |  | did not significantly alter the morphologies | fibrillar aggregates similar to those from the compound-free Zn(II)–Aβ42 sample |  |  |  | 
6 | O=c1cc(-c2ccc(O)c(O)c2)oc2cc(O)cc(O)c12 [Lut, luteolin] | minor change | increased the signal in the range of ca. 7–50 kDa | altered the aggregation of Zn(II)–Aβ42, resulting in diverse MW distributions from ca. 15 to 50 kDa | did not impact |  |  | decreased the degree of branching in the fibrils | thinner chopped fibrils | a mixture of amorphous aggregates and thinner chopped fibrils |  |  | 
7 | O=c1cc(-c2ccccc2)oc2cccc(O)c12 [HF, 5-hydroxyflavone] | did not exhibit significant reactivity | did not exhibit significant reactivity | did not exhibit significant reactivity | did not exhibit notable reactivity | negligible | not inhibited | did not significantly alter the morphologies | fibrillar aggregates similar to those from the compound-free Zn(II)–Aβ42 sample |  |  |  | > 2000
8 | O=c1c(O)c(-c2ccc(O)cc2)oc2cc(O)cc(O)c12 [Kae, kaempferol] | did not significantly influence | increased the signal in the range of ca. 7–50 kDa | did not significantly influence | did not impact |  |  | amorphous assemblies distinct from native Aβ42 fibrils | fibrillar aggregates similar to those from the compound-free Zn(II)–Aβ42 sample | a mixture of amorphous aggregates and thinner chopped fibrils |  | diminished | 
9 | O=c1c(O)c(-c2ccccc2)oc2cccc(O)c12 [DHF, 3,5-dihydroxyflavone] | did not exhibit significant reactivity | did not exhibit significant reactivity | did not exhibit significant reactivity | did not exhibit notable reactivity |  |  |  |  |  |  |  | > 2000
10 | O=c1c(-c2ccccc2)coc2cccc(O)c12 [HIF, 5-hydroxyisoflavone] | did not exhibit significant reactivity | did not exhibit significant reactivity | did not exhibit significant reactivity | did not exhibit notable reactivity | negligible | not inhibited |  |  |  |  |  | 
11 | O=c1c(-c2ccc(O)c(O)c2)coc2cc(O)cc(O)c12 [Oro, orobol] | minor change | significantly decreased the band intensity of the entire range (7–270 kDa) | altered the aggregation of Zn(II)–Aβ42, resulting in diverse MW distributions from ca. 15 to 50 kDa | very mildly varied the MW distribution |  |  | thinner and shorter aggregates | thinner chopped fibrils | a mixture of amorphous aggregates and thinner chopped fibrils | shorter fibrils |  | 
12 | O=c1c(-c2ccccc2)coc2cc(O)cc(O)c12 [DHIF, 5,7-dihydroxyisoflavone] | did not exhibit significant reactivity | did not exhibit significant reactivity | did not exhibit significant reactivity | did not exhibit notable reactivity | negligible |  |  |  |  |  |  | 
